Source: ChEMBL document CHEMBL4261552, “4-Hydroxy-N-[3,5-bis(trifluoromethyl)phenyl]-1,2,5-thiadiazole-3-carboxamide: a novel inhibitor of the canonical NF-κB cascade” (Medchemcomm, 2017)
Activity calls are given as the source filed them. The rule behind the calls is not given here.

Columns and labels:
[1] = target: T1, Inhibitor of nuclear factor kappa-B kinase subunit alpha (Homo sapiens) (UniProt O15111); experiment: Induction of IKKalpha phosphorylation at S176/180 residues in TNFalpha-stimulated human Jurkat cells at 10 uM preincubated for 60 mins followed by TNFalpha-stimulation for 20 mins by immunoblot analysis; format: cell-based
T1 sequence (whole entry): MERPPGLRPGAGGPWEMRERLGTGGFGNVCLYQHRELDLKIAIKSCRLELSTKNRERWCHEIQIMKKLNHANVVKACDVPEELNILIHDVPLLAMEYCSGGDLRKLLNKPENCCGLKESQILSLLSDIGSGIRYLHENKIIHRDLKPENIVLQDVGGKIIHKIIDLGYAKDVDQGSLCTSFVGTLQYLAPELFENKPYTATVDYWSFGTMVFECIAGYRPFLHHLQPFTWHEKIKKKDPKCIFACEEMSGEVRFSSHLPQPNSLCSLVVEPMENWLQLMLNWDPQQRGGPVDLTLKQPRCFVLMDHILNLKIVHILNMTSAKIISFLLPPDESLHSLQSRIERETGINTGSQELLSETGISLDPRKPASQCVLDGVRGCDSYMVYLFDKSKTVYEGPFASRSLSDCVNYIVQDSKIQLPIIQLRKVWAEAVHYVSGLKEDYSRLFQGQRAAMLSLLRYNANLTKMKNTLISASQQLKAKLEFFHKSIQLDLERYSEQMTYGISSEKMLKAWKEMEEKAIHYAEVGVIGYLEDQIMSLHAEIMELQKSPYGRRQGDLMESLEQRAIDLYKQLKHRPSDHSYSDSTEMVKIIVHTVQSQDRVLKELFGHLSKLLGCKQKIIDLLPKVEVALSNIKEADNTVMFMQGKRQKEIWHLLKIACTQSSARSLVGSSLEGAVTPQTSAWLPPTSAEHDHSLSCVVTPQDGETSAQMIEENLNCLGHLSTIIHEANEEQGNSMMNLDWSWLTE
How it was run: (§1)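 Jurkat E6.1 cells in X-VIVO 15 with 10% FBS, passages 5–10, were pretreated 60 min with 10 µM compound (DMSO vehicle), then stimulated 20 min with TNFα 15 ng/mL. Lysates were made with protease and phosphatase inhibitors, 20 µg/lane was run on 12% SDS-PAGE, and IKKα/IKKβ phosphorylation was detected by immunoblot with ECL. Three independent experiments were run.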

[2] = target: Inhibitor of NF-kappa-B kinase (IKK) (Homo sapiens) (UniProt O14920+O15111+Q9Y6K9); experiment: Inhibition of IKKbeta/IKKalpha/NEMO complex immunoprecipated from TNFalpha-stimulated human Jurkat cells at 100 uM relative to control
[3] = target: T2, Inhibitor of nuclear factor kappa-B kinase subunit beta (Homo sapiens) (UniProt O14920); experiment: Induction of IKKbeta phosphorylation at S177/181 residues in TNFalpha-stimulated human Jurkat cells at 10 uM preincubated for 60 mins followed by TNFalpha-stimulation for 20 mins by immunoblot analysis; format: cell-based; how it was run: as §1
T2 sequence (whole entry): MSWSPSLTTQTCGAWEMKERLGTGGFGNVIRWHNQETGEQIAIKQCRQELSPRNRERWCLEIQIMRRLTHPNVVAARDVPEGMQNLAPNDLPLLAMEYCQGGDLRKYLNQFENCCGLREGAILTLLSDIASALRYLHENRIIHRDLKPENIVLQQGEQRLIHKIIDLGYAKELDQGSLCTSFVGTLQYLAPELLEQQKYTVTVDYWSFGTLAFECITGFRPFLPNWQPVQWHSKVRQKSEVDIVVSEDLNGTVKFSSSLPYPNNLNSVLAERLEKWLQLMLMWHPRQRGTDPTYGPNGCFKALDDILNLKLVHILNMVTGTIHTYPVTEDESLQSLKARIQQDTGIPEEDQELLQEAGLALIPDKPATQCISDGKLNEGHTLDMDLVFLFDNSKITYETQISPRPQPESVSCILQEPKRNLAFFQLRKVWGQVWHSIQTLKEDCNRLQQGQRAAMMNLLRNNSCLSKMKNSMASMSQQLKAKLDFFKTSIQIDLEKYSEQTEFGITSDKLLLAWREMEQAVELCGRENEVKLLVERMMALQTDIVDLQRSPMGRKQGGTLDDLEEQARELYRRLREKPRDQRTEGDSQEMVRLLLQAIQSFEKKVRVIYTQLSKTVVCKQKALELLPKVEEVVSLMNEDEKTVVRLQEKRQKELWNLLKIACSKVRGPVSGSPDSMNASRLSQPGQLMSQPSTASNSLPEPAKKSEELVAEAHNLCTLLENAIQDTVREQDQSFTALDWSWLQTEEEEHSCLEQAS

Homo sapiens = species: Homo sapiens; experiment: Inhibition of canonical NF-kB signaling pathway in human THP1 cells assessed as reduction in LPS-induced IkBalpha degradation preincubated for 60 mins followed by LPS addition measured after 30 mins by immunoblot analysis; format: cell-based
How it was run: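 THP-1 cells in RPMI-1640 with 10% FBS. Cells exposed 60 min to compound, then 30 min to LPS 1 µg/mL. Lysates immunoblotted at 20 µg/lane for IκBα and β-actin, with ECL detection. Band signals normalized as % of control; apparent IC50 by non-linear regression; mean ± SD of three independent experiments.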

SMILES: O=C(Nc1cc(C(F)(F)F)cc(C(F)(F)F)c1)c1cc(Cl)ccc1O [IMD-0354]
- Activity [1]: Active
- inhibition [2]: 40%
- Activity [3]: Active

SMILES: O=C(Nc1cc(C(F)(F)F)cc(C(F)(F)F)c1)c1nsnc1O
- inhibition (Homo sapiens): Dose-dependent effect
